In ChEMBL document CHEMBL1157300, “(+)-N-Deoxymilitarinone A, a neuritogenic pyridone alkaloid from the insect pathogenic fungus Paecilomyces farinosus” (J Nat Prod, 2006):
The source made the active and inactive calls. The calls are words filed in the database; no cut-off is given here.

Legend:
[1] = Cytotoxicity against human IMR32 cells assessed as cell viability at 1 uM by MTT assay relative to control; type: cell-based; settings: imr-32, 1 µM
How it was run: (§1)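 IMR-32 cells grown in MEM/F12 with 10% fetal bovine serum; viability read by MTT assay in 96-well format. Test concentrations were 1, 10 and 100 µM, each tested six times.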

[2] = Cytotoxicity against human IMR32 cells assessed as cell viability at 10 uM by MTT assay relative to control; type: cell-based; settings: imr-32, 10 µM; how it was run: as §1
PC-12 [3] = assay: Induction of neurite outgrowth in rat PC12 cells at 3.3 uM after 48 hrs; type: functional, cell-based
How it was run: (§2)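 PC-12 cells plated on collagen at 1 × 10^5 cells/mL and cultured 4 h. Compound added from MeOH at 3.3, 10, 33 or 100 µM (0.3% MeOH final), in duplicate, then incubated 48 h. Positive control NGF 10 ng/mL; negative control 0.3% MeOH. Over 300 cells or aggregates per well in six random fields scored by phase-contrast microscopy for neurite outgrowth.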

PC-12 [4] = assay: Induction of neurite outgrowth in rat PC12 cells at 33 uM after 48 hrs; type: functional; how it was run: as §2
PC-12 [5] = assay: Neuritogenic activity in rat PC12 cells assessed as neurite length equal or less than cell body at 33 uM after 48 hrs; type: functional
How it was run: (§3)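 PC-12 cells on collagen (1 × 10^5 cells/mL, 4 h pre-culture) treated in duplicate for 48 h, compound delivered in MeOH (0.3% final); NGF 10 ng/mL and 0.3% MeOH controls. By phase contrast, over 300 cells or aggregates per well in six random fields classed as round with no neurite, neurite ≤ cell body, or neurite ≥ twice cell diameter; given as % of cells.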

PC-12 [6] = assay: Neuritogenic activity in rat PC12 cells assessed as neurite length equal or less than cell body at 100 uM after 48 hrs; type: functional; how it was run: as §3
PC-12 [7] = assay: Induction of neurite outgrowth in rat PC12 cells at 100 uM after 48 hrs; type: functional; how it was run: as §2
[8] = Cytotoxicity against human IMR32 cells assessed as cell viability at 100 uM by MTT assay relative to control; type: cell-based, IMR-32; settings: read-out: Activity; how it was run: as §1
PC-12 [9] = assay: Neuritogenic activity in rat PC12 cells assessed as neurite length twice the cell diameter or longer at 100 uM after 48 hrs; type: functional; how it was run: as §3
PC-12 [10] = assay: Neuritogenic activity in rat PC12 cells assessed as round shaped cells with no neurite outgrowth at 100 uM after 48 hrs; type: functional; how it was run: as §3
PC-12 [11] = assay: Neuritogenic activity in rat PC12 cells assessed as round shaped cells with no neurite outgrowth at 33 uM after 48 hrs; type: functional; how it was run: as §3
PC-12 [12] = assay: Induction of neurite outgrowth in rat PC12 cells at 10 uM after 48 hrs; type: functional, cell-based; how it was run: as §2

For CC[C@@H](C)C[C@@H](C)/C=C(C)/C=C/C=C/C(=O)c1c(O)c([C@]2(O)CC[C@@H](O)CC2)c[nH]c1=O [N-DEOXYMILITARINONE A], which Activity [1] is on record?
Its Activity is “Not Active”.

What about the Activity [2] of the same molecule?
The Activity was “Not Active”.

And the Activity (PC-12 [3])?
Its Activity is “inactive”.

And the Activity (PC-12 [4])?
The Activity was 12%.

What about the Activity (PC-12 [5]) of the same molecule?
The Activity was 12%.

What about the Activity (PC-12 [6]) of the same molecule?
The Activity was 30%.

And the Activity (PC-12 [7])?
Its Activity is 51%.

And the viability at 100 µM [8]?
The viability at 100 µM was 22%.

And the Activity (PC-12 [9])?
Its Activity is 21%.

What about the Activity (PC-12 [10]) of the same molecule?
Its Activity is 49%.

What about the Activity (PC-12 [11]) of the same molecule?
The Activity was 88%.

And the Activity (PC-12 [12])?
Its Activity is “inactive”.
